The results in this text go back to ChEMBL document CHEMBL3259808, “Optimization of antitrypanosomatid agents: identification of nonmutagenic drug candidates with in vivo activity” (J Med Chem, 2014).

The subject of series [1] is Trypanosoma cruzi. Kind of series: Antitrypanosomal activity against Trypanosoma cruzi Tulahuen 2 epimastigotes assessed as growth inhibition after 5 days. To be noted: Trypanosoma cruzi, Tulahuen 2, 120 h. It counts as functional, organism-based. The essentials:
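Epimastigotes were grown axenically at 28 °C in BHI-tryptose with 5% FBS and seeded from a 5–7 day culture at 1 × 10⁶ cells/mL. Drug from a DMSO stock was added (final DMSO ≤0.4%; the control contained 0.4% DMSO). Duplicates were run. A600 was read at day 5, and % inhibition was calculated relative to day-0 and control readings. IC50 = concentration that halves the absorbance ratio.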

Series [2] has as its system Trypanosoma cruzi. Description: Antitrypanosomal activity against Trypanosoma cruzi Sylvio X-10 amastigotes infected in African green monkey Vero cells assessed as eradication of amastigotes after 72 hrs by Giemsa staining-based assay. Conditions: Trypanosoma cruzi, Sylvio X-10, Vero, 72 h.
A short description of series [3]: Selectivity index, ratio of IC50 for African green monkey Vero cells to IC50 for Trypanosoma cruzi Sylvio X-10 amastigotes. The class given is toxicity, cell-based. Conditions: read-out: Ratio IC50. Put shortly: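 VERO cytotoxicity: cells exposed 48 h at 37 °C, 5% CO2 to serial dilutions from a maximum of 2000 μM (DMSO stocks; DMSO <0.1% control); growth inhibition read by MTT at 570 nm. Amastigote IC50: Sylvio X-10-infected VERO cells, five doses, infected cells counted among 300 (Giemsa), quadruplicate, three experiments, sigmoidal fit. SI = IC50 VERO / IC50 amastigote.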

Series [4] has as its system Trypanosoma cruzi. Description: Antitrypanosomal activity against Trypanosoma cruzi CL Brener infected in BALB/c mouse assessed as peak of maximum parasitemia at 192 umol/kg/day, po for 14 days administered in saline and tween 80 measured up to 60 days relative to control. The class given is functional. Put shortly: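 Male BALB/c mice (30 days old, 25–30 g, SPF) were infected i.p. with 10³ blood trypomastigotes, n = 8/group. Daily oral gavage in saline/Tween 80 (4:1) ran for 14 days from day 6 post-infection; controls received vehicle only. Parasitemia was counted weekly in tail-vein blood by hemocytometer for 60 days, and survival was recorded.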

The subject of series [5] is Trypanosoma cruzi. Description: Antitrypanosomal activity against Trypanosoma cruzi CL Brener infected in BALB/c mouse assessed as mouse survival at 192 umol/kg/day, po for 14 days administered in saline and tween 80 measured up to 60 days relative to control. The class given is functional.
The test system of series [6] is Trypanosoma cruzi. Kind of series: Antitrypanosomal activity against Trypanosoma cruzi Sylvio X-10 amastigotes infected in African green monkey Vero cells assessed as eradication of amastigotes after 5 days by Giemsa staining-based assay. The class given is functional, organism-based. To be noted: Sylvio X-10, Vero, 120 h. Put shortly: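 VERO cells in RPMI 1640 with 10% hiFCS were allowed to adhere for 24 h at 37 °C in 5% CO₂, then infected with tissue-derived trypomastigotes at 10:1. Free parasites were washed off after 24 h, and cultures were treated at five compound doses (text gives 72 h / 5 days). Cultures were methanol-fixed and Giemsa-stained, and infected cells were counted among 300. Quadruplicates were run in three independent experiments. IC50/IC90 were obtained by sigmoidal regression.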

The nature of series [7]: Selectivity index, ratio of IC50 for mouse J774.1 cells to IC50 for Trypanosoma cruzi Sylvio X-10 amastigotes. It counts as toxicity. To be noted: read-out: Ratio IC50. Put shortly:
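J774.1 macrophages grown in DMEM with 10% heat-inactivated FCS and allowed to attach 48 h, then exposed 48 h at 37 °C to 12.5–400.0 μM. Triplicates. MTT 0.1 mg/mL for 3 h, read at 560 nm; IC50 by linear regression against the solvent control. SI = IC50 J774.1 / parasite IC50 (Sylvio X-10 amastigotes or Tulahuen 2 epimastigotes, the latter measured by A600 growth inhibition at day 5).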

The test system of series [8] is Salmonella typhimurium. Kind of series: Mutagenic activity in Salmonella typhimurium TA98 at 6 to 500 ug/plate by Ames test. It counts as toxicity, organism-based. Conditions: salmonella enterica subsp. enterica serovar typhimurium. Put shortly:
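Ames plate-incorporation assay with S. typhimurium TA98 in Vogel-Bonner E minimal glucose agar. Toxicity toward the bacteria was checked first. DMSO solutions were run in triplicate at five consecutive third-dilutions, starting at the highest non-toxic dose. Positive controls were 4-nitro-o-phenylenediamine (20.0 μg/plate) and 2-aminofluorene (10.0 μg/plate); DMSO was the negative control. Revertants were counted manually. A compound was called mutagenic when revertants were at least twice the negative control at two or more consecutive doses.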
For orientation: The Ames test detects mutagens through reverse mutation in bacteria.

For series [9], the system named is Salmonella typhimurium. Kind of series: Mutagenic activity in Salmonella typhimurium TA100 at 6 to 500 ug/plate by Ames test. It counts as toxicity, organism-based. To be noted: salmonella enterica subsp. enterica serovar typhimurium. The essentials: (§1)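 Direct plate incubation on minimal glucose agar (Vogel-Bonner E). Compound toxicity to the bacteria was checked first. DMSO solutions were tested at five consecutive 3-fold dilutions, starting from the highest non-toxic dose, in triplicate, without metabolic activation. DMSO served as negative control. Revertants were counted manually; mutagenic = revertants at least double the negative control at two or more consecutive doses.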

Series [10] deals with Salmonella typhimurium. Description: Mutagenic activity in Salmonella typhimurium TA100 at 6 to 500 ug/plate by Ames test in presence of mouse liver S9 fraction. Conditions: salmonella enterica subsp. enterica serovar typhimurium. The class given is toxicity, organism-based. The essentials: (§2)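 Plate-incorporation Ames test on minimal glucose agar with 500 μL Aroclor-treated mouse liver S9 added. DMSO solutions were tested at five consecutive 3-fold dilutions from the highest non-toxic dose, in triplicate, with a DMSO negative control. Revertants were counted manually; a compound was scored mutagenic when revertants were at least twice the negative control for two or more consecutive doses.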

For series [11], the system named is Salmonella typhimurium. Description: Mutagenic activity in Salmonella typhimurium TA102 at 6 to 500 ug/plate by Ames test. It counts as toxicity, organism-based. To be noted: salmonella enterica subsp. enterica serovar typhimurium. Put shortly:
as §1

Series [12] deals with Salmonella typhimurium. Kind of series: Mutagenic activity in Salmonella typhimurium TA102 at 6 to 500 ug/plate by Ames test in presence of mouse liver S9 fraction. It counts as toxicity, organism-based. Conditions: salmonella enterica subsp. enterica serovar typhimurium. Put shortly:
as §2

The subject of series [13] is Salmonella typhimurium. Description: Mutagenic activity in Salmonella typhimurium TA1535 at 6 to 500 ug/plate by Ames test. The class given is toxicity, organism-based. To be noted: salmonella enterica subsp. enterica serovar typhimurium. Put shortly: as §1
Series [14] concerns Salmonella typhimurium. Description: Mutagenic activity in Salmonella typhimurium TA1535 at 6 to 500 ug/plate by Ames test in presence of mouse liver S9 fraction. To be noted: salmonella enterica subsp. enterica serovar typhimurium. It counts as toxicity, organism-based. The essentials:
as §2

Series [15] has as its system Salmonella typhimurium. Description: Mutagenic activity in Salmonella typhimurium TA1537 at 6 to 500 ug/plate by Ames test. The class given is toxicity, organism-based. Conditions: salmonella enterica subsp. enterica serovar typhimurium. Put shortly: as §1
In series [16] the test system is Salmonella typhimurium. Kind of series: Mutagenic activity in Salmonella typhimurium TA1537 at 6 to 500 ug/plate by Ames test in presence of mouse liver S9 fraction. It counts as toxicity, organism-based. Conditions: salmonella enterica subsp. enterica serovar typhimurium. The essentials: as §2
Series [17] can be described thus: Stability of the compound in aqueous solution assessed as compound remaining at 1 mM at pH 6 after 1 hr by TLC analysis. It counts as physicochemical. To be noted: aqueous solution, pH 6; read-out: Stability. Put shortly:
(§3)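 DMSO stocks diluted to final 1 mM in KCl·HCl pH 1.0, citrate pH 6.0, Tris·HCl pH 7.4 or borax·HCl pH 9.0 buffer. Incubated 1 h at 37 °C, then ethyl acetate extracts checked by TLC for decomposition products.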

A short description of series [18]: Stability of the compound in aqueous solution assessed as compound remaining at 1 mM at pH 7.4 after 1 hr by TLC analysis. The class given is physicochemical. To be noted: aqueous solution, pH 7.4; read-out: Stability. The essentials: as §3
Series [19] in a line: Stability of the compound in aqueous solution assessed as compound remaining at 1 mM at pH 9 after 1 hr by TLC analysis. The class given is physicochemical. To be noted: aqueous solution, pH 9; read-out: Stability. Put shortly:
as §3

Series [20] is described as follows: Stability of the compound in aqueous solution assessed as compound remaining at 1 mM at 37 degC after 1 hr by TLC analysis in presence of rat liver cytosolic fraction. The class given is ADME. Conditions: cytosol, 1000 µM. Put shortly:
(§4)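 Rat liver cytosolic (100 000g supernatant) and microsomal (100 000g pellet, washed and resuspended in Tris·HCl) fractions, fresh or stored at −80 °C; protein measured by BCA. Compound incubated with the fraction 1 h at 37 °C and analysed by TLC of extracts.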

A short description of series [21]: Stability of the compound in aqueous solution assessed as compound remaining at 1 mM at 37 degC after 1 hr by TLC analysis in presence of rat liver microsomal fraction. Conditions: microsomes, 1000 µM. The essentials:
as §4
Background: Liver microsomes are vesicles of endoplasmic reticulum, rich in cytochrome P450 enzymes.

The nature of series [22]: Stability of the compound in eumulgin HRE 40, sodium oleate, soya phosphatidylcholine, cholesterol, and phosphate buffer at pH 7.4 at 4 degC. It counts as physicochemical. The essentials: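 Storage stability of the compound in vehicle V2, a microemulsion of surfactant (Eumulgin HRE 40/sodium oleate/soya phosphatidylcholine, 10%), cholesterol oil phase (10%) and pH 7.4 phosphate buffer (80%), followed over 1 week at 4 °C.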

Series [23] concerns Mus musculus. Kind of series: Toxicity in BALB/c mouse assessed as mortality at 100 mg/kg/day, po for 14 days. Also noted: route oral. It counts as organism-based. To be noted: in vivo, 336 h. The essentials: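 Uninfected female BALB/c mice (n = 2/group) received intragastric gavage daily for 14 days in saline/Tween 80 (4:1). They were weighed and monitored daily, then sacrificed for macroscopic necropsy of organs.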

For series [24], the system named is Trypanosoma cruzi. Description: Antitrypanosomal activity against Trypanosoma cruzi CL Brener infected in BALB/c mouse assessed as peak of maximum parasitemia at 107 umol/kg/day, po administered in cholesterol/surfactant/phosphate buffer in 19 day schedule including 5 days of dosing 2 days of resting and final 4 days of dosing measured up to 60 days relative to control. The class given is functional. The essentials: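 Male BALB/c mice (n = 6/group) were infected i.p. with 10³ blood trypomastigotes. From day 6 they were dosed orally in microemulsion vehicle on a schedule of 5 days on, 2 off, 5 on, 2 off, 4 on. Controls received vehicle. Parasitemia was counted weekly in tail-vein blood for 60 days, and mortality was recorded.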

For series [25], the system named is Trypanosoma cruzi. Kind of series: Antitrypanosomal activity against Trypanosoma cruzi CL Brener infected in BALB/c mouse assessed as mouse survival at 107 umol/kg/day, po administered in cholesterol/surfactant/phosphate buffer in 19 day schedule including 5 days of dosing 2 days of resting and final 4 days of dosing measured up to 60 days relative to control. It counts as functional. Put shortly: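 Oral gavage of infected male BALB/c mice at 50 mg/kg/day in cholesterol/surfactant/phosphate buffer pH 7.4 microemulsion, from day 6 postinfection. Schedule: 5 days dosing, 2 rest, 5 dosing, 2 rest, 4 dosing. n = 6/group, with vehicle controls. Parasitemia was read weekly in tail-vein blood for 60 days and mortality recorded.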

Bounds are passed on as bounds.

By IC50 is commonly meant the concentration needed to halve the response being measured. Regarding `O=C(Cn1ccnc1[N+](=O)[O-])NCc1ccccc1` [BENZNIDAZOLE], the IC50 in series [1] is 7 µM; in series [2], 3.3 µM. Further, the selectivity ratio in [3] was 300. In addition, the Time in series [4] came out at 42 days. In series [5], the survival at 192 µmol/kg was found to be 100%.

Consider `Br.C=CCn1c(-c2ccc3ccccc3c2)cs\c1=N/N=C/C=C/c1ccco1`, for which the IC50 in [1] was 2.4 µM; in series [6] it was below 0.21 µM. The selectivity ratio was above 1000 in series [3] and above 120 in series [7]. Besides, the Activity entry in series [8], in series [9], in [10], in series [11], in series [12] and in series [13] was “Non-toxic” each time. Moreover, the Activity entry in [14], in [15], in [16] and in series [23] was “Non-toxic” throughout. The remaining at 1 h, 1000 µM in series [17], in series [18] and in [19] was above 95% throughout. Further, the Stability result in series [20], in series [21] and in series [22] was “Stable” throughout. Further, the Time in series [24] is 42 days. Also, the survival at 107 µmol/kg in [25] was 100%.
